Published values from different studies.
Each line is one published result; the experiments were not run side by side.
Technique: competition with immobilised ligand
RPS6KA5 N-terminal kinase domain: Ribosomal protein S6 kinase alpha-5, N-terminal kinase domain (RPS6KA5, Homo sapiens, UniProt O75582)
RPS6KA5 C-terminal kinase domain: Ribosomal protein S6 kinase alpha-5, C-terminal kinase domain (RPS6KA5, Homo sapiens, UniProt O75582)

SMILES | target | read-out | concentration | remaining binding [%]
O=C(NCCCN1CCOCC1)c1ccc(Nc2nccc(-c3cc4ccccc4s3)n2)cc1 | RPS6KA5 N-terminal kinase domain | binding | 1 µM | 100
CC(=O)N1CCC(c2ccc(C(=O)NC3=NCCN3)cc2C(F)(F)F)CC1 | RPS6KA5 N-terminal kinase domain | cell-free assay | 1 µM | 100
O=C(c1ccc(Nc2nccc(-c3cc4ccccc4s3)n2)cc1)N1CCC(N2CCCC2)CC1 | RPS6KA5 N-terminal kinase domain | binding | 1 µM | 100
NS(=O)(=O)c1cc(NC(=O)C2(c3ccccc3Cl)CC2)ccc1Oc1cccc(Cl)c1 | RPS6KA5 N-terminal kinase domain | cell-free assay | 1 µM | 100
c1cncc(-c2cccc(Nc3nccc(NC4CCCCC4)n3)c2)c1 | RPS6KA5 C-terminal kinase domain | binding | 10 µM | 100
COc1cnc(Nc2cccc(S(N)(=O)=O)c2)nc1N1CCN(c2ccccc2)CC1 | RPS6KA5 C-terminal kinase domain | binding | 1 µM | 97
CN(CCCC(F)(F)F)c1nccc(-c2cnn3ncccc23)n1 | RPS6KA5 C-terminal kinase domain | binding | 1 µM | 100
CN([C@@H]1CCc2c(CC(=O)O)c3cc(S(C)(=O)=O)ccc3n2C1)S(=O)(=O)c1ccc(F)cc1 | RPS6KA5 N-terminal kinase domain | cell-free assay | 1 µM | 85
Cc1cnn2ncc(-c3ccnc(N(C)C)n3)c2c1 | RPS6KA5 N-terminal kinase domain | binding | 1 µM | 100
Nc1ncc2c(n1)-c1c([nH]c3ccc(C#CC4CC4)cc13)CCCC2 | RPS6KA5 N-terminal kinase domain | binding | 1 µM | 93
CCN1CCN(Cc2ccc(C(=O)Nc3ccc(C)c(Oc4ccc5c(c4)CC(=O)N5)c3)cc2C(F)(F)F)CC1 | RPS6KA5 C-terminal kinase domain | binding | 1 µM | 100
O=C(O)[C@@H]1[C@@H](Cn2nnc3ccccc3c2=O)CC[C@H]1C(=O)c1ccc(OCCC2CCOCC2)cc1 | RPS6KA5 C-terminal kinase domain | cell-free assay | 1 µM | 100
CNC(=O)[C@@H]1CC[C@@H](n2c(-c3ccc4cnccc4c3)nc3ccc(C(=O)NCc4cccc(C(N)=O)c4)cc32)C1 | RPS6KA5 N-terminal kinase domain | binding | 1 µM | 100
COc1ncc2cc3ccccc3nc2c1C#N | RPS6KA5 N-terminal kinase domain | cell-free assay | 5 µM | 91
C=CC(=O)N1CCC(C(=O)NCC(=O)N2CCN(c3nc(-c4cnc(N)nc4C(F)F)nc(N4CCOCC4)n3)CC2)CC1 | RPS6KA5 C-terminal kinase domain | binding | 1 µM | 100
Cn1nc(C(=O)NCc2ccc(C(=O)O)cc2)cc1-c1ccc2[nH]ccc2c1 | RPS6KA5 N-terminal kinase domain | cell-free assay | 0.1 µM | 76

SMILES | target | read-out | concentration | remaining binding [%]
O=C(NCC1CCOCC1)c1n[nH]cc1NC(=O)c1c(F)cccc1F | RPS6KA5 C-terminal kinase domain | binding | 1 µM | 94
C[C@@H]1CCN(c2nccc(-c3cnn4ncccc34)n2)C1 | RPS6KA5 N-terminal kinase domain | binding | 1 µM | 70
O=C(Nc1c[nH]nc1C(=O)NC1CCNCC1)c1cc(F)cc(F)c1 | RPS6KA5 N-terminal kinase domain | binding | 1 µM | 96
C[C@@H](c1ccc(-n2cnc3c(N)ncnc32)cc1)N1CCc2nn(C)c(Cc3ccccc3)c2C1=O | RPS6KA5 N-terminal kinase domain | binding | 0.1 µM | 95
Cc1noc([C@H]2C[C@@H](c3ccc(C(F)(F)F)cc3)CN(C(=O)N3CCS(=O)(=O)C3)C2)n1 | RPS6KA5 C-terminal kinase domain | cell-free assay | 1 µM | 100
O=C(c1ccc(Nc2ncc(Cl)c(-c3cc4ccccc4s3)n2)cc1)N1CCC(N2CCCC2)CC1 | RPS6KA5 N-terminal kinase domain | binding | 1 µM | 100
CSc1cccnc1N1CCN(Cc2nc3ccccc3[nH]2)CC1 | RPS6KA5 C-terminal kinase domain | cell-free assay | 1 µM | 100
COc1cnc(Nc2cccc(S(N)(=O)=O)c2)nc1N1CCN(c2ccccc2)C(=O)C1 | RPS6KA5 C-terminal kinase domain | binding | 1 µM | 100
CN(C)c1nccc(-c2cnn3ncccc23)n1 | RPS6KA5 C-terminal kinase domain | binding | 1 µM | 98
O=C(NCCCN1CCOCC1)c1ccc(Nc2ncc(Cl)c(-c3ccc(Cl)s3)n2)cc1 | RPS6KA5 C-terminal kinase domain | binding | 1 µM | 54
F[C@@H]1CCN(c2nccc(-c3cnn4ncccc34)n2)C1 | RPS6KA5 C-terminal kinase domain | binding | 1 µM | 73
Cc1cnc(Nc2ccc(C(=O)N3CCC(N4CCCC4)CC3)cc2)nc1-c1cc2ccccc2s1 | RPS6KA5 C-terminal kinase domain | binding | 1 µM | 96
N[C@H]1CCN(c2nccc(-c3cnn4ncccc34)n2)C1 | RPS6KA5 N-terminal kinase domain | binding | 1 µM | 100
CCC(=O)N[C@H]1CC[C@@H](C(=O)N(C)c2ccc(-c3nc4ccccc4o3)cc2)C1 | RPS6KA5 C-terminal kinase domain | cell-free assay | 1 µM | 68
O=C(c1ccc(Nc2ncc(Cl)c(-c3ccc(Cl)s3)n2)cc1)N1CCC(N2CCCC2)CC1 | RPS6KA5 N-terminal kinase domain | binding | 1 µM | 100
c1cnn2ncc(-c3ccnc(N4CCC45COC5)n3)c2c1 | RPS6KA5 N-terminal kinase domain | binding | 1 µM | 100
